≈ marks a conversion by molar mass, not a printed value.
How the values were obtained:
[1] = tested on: Radical scavenging activity; assay: Antioxidant activity assessed as DPPH radical scavenging activity; type: functional
In short: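 DPPH radical-scavenging test; activity expressed as RC50, reported in µg/mL.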

[2] = Inhibition of Staphylococcus aureus sortase A
Isocitrate lyase = Isocitrate lyase (Candida albicans, UniProt Q9P8Q7); assay: Inhibition of Candida albicans isocitrate lyase
Chain of Isocitrate lyase (Q9P8Q7 whole entry): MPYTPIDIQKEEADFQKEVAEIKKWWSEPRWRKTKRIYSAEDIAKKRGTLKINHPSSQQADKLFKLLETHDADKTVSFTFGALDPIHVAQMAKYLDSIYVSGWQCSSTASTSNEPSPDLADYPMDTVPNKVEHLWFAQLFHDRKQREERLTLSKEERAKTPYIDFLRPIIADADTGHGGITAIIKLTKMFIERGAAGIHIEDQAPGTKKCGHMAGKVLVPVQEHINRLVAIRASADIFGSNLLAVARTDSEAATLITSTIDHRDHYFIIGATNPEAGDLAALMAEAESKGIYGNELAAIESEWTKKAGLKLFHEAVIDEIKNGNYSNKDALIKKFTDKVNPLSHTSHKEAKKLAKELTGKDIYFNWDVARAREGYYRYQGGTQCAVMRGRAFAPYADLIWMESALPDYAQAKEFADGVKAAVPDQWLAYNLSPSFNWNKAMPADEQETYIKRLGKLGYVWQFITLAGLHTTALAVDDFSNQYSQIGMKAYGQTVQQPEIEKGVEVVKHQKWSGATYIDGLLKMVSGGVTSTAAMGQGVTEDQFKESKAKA

IC50 [2] [µg/mL] | IC50 (Isocitrate lyase) [µM] | SMILES | RC50 [1] [µg/mL]
> 200 | 106 | C=CC(C)(CC/C=C(\C)CCCC(C)C(O)/C=C/C(=C)C)Oc1ccc(O)cc1CC(=O)OC (configuration not stated) | 12.4
> 200 | 103 | C=CC(C)(CC/C=C(\C)CC/C=C(/C)[C@H](O)C(=O)C=C(C)C)Oc1ccc(O)cc1CC(=O)OC (some centres not stated) | 23.2
> 200 | 112 | CC(C)=CC(O)C(=O)/C(C)=C/CC/C(C)=C/CCC(C)(O)CCc1cc(O)cc(C)c1O (configuration not stated) | 0.24
> 200 |  | C=CC(C)(CC/C=C(\C)CCCC(C)C(=O)[C@@H](O)C=C(C)C)Oc1ccc(O)cc1CC(=O)OC (some centres not stated) [NAHOCOL A] | 11.3
23 (≈ 47.3 µM) |  | COC(=O)Cc1cc(O)cc(C/C=C(/C)CC/C=C(\C)CC/C=C(\C)[C@@H](O)[C@@H](O)C=C(C)C)c1O [ISONAHOCOL D1] | 0.13
> 200 |  | C=CC(C)(CC/C=C(\C)CCCC(C)C(=O)[C@H](O)C=C(C)C)Oc1ccc(O)cc1CC(=O)OC (some centres not stated) [NAHOCOL A1] | 12.7
> 200 |  | C=CC(C)(CC/C=C(\C)CCCC(C)C(O)C(=O)C=C(C)C)Oc1ccc(O)cc1CC(=O)OC (configuration not stated) | 9.12
> 200 |  | C=CC(C)(CC/C=C(\C)CCCC(C)[C@@H](O)C(=O)C=C(C)C)Oc1ccc(O)cc1CC(=O)OC (some centres not stated) | 17.2
> 200 | 103 | C=CC(C)(CC/C=C(\C)CC/C=C(\C)[C@H](O)C(=O)C=C(C)C)Oc1ccc(O)cc1CC(=O)OC (some centres not stated) | 14.7
23 (≈ 47.5 µM) |  | COC(=O)Cc1cc(O)cc(C/C=C(/C)CC/C=C(\C)CC/C=C(\C)C(=O)[C@@H](O)C=C(C)C)c1O | 0.33
> 200 |  | C=CC(C)(CC/C=C(\C)CC/C=C(\C)[C@@H](O)[C@@H](O)C=C(C)C)Oc1ccc(O)cc1CC(=O)OC (some centres not stated) [NAHOCOL D1] | 18.5
23 (≈ 47.3 µM) |  | COC(=O)Cc1cc(O)cc(C/C=C(\C)CC/C=C(\C)CCCC(C)C(=O)[C@@H](O)C=C(C)C)c1O (some centres not stated) | 0.3
> 200 | 103 | C=CC(C)(CC/C=C(\C)CC/C=C(\C)C(=O)[C@@H](O)C=C(C)C)Oc1ccc(O)cc1CC(=O)OC (some centres not stated) | 12.6
23 (≈ 47.3 µM) |  | COC(=O)CC1(C/C=C(\C)CC/C=C(\C)CC/C=C(\C)[C@@H](O)[C@@H](O)C=C(C)C)CC(=O)C=CC1=O (some centres not stated) | > 300
> 200 | 117 | CC(C)=CCC/C(=C/CC/C(C)=C/CC/C(C)=C/Cc1cc(O)cc(C)c1O)C(=O)O [SARGAHYDROQUINOIC ACID] | 0.17
23 (≈ 47.3 µM) |  | COC(=O)Cc1cc(O)cc(C/C=C(\C)CC/C=C(\C)CC/C=C(\C)[C@@H](O)[C@@H](O)C=C(C)C)c1O [ISONAHOCOL D2] | 0.12
> 200 |  | C=CC(C)(CC/C=C(\C)CC/C=C(\C)[C@@H](O)[C@H](O)C=C(C)C)Oc1ccc(O)cc1CC(=O)OC (some centres not stated) [NAHOCOL D2] | 12.4
23 (≈ 47.3 µM) |  | COC(=O)Cc1cc(O)cc(C/C=C(/C)CCC(=O)C(C)CC/C=C(\C)C[C@H](O)C=C(C)C)c1O (some centres not stated) | 0.1
> 200 | 107 | C=CC(C)(CC/C=C(\C)C[C@@H]1C=C(C)C(=O)[C@H]1C=C(C)C)Oc1ccc(O)cc1CC(=O)OC (some centres not stated) | 11.7
23 (≈ 47.5 µM) |  | COC(=O)Cc1cc(O)cc(C/C=C(\C)CC/C=C(\C)CC/C=C(\C)C(=O)[C@@H](O)C=C(C)C)c1O | 0.31

From ChEMBL document CHEMBL1140167, “Meroditerpenoids from the brown alga Sargassum siliquastrum” (J Nat Prod, 2008)
